Arrestin-AP2 inh: inhibitors of human beta-arrestin and AP2 interaction; FITC-arrestin peptide / GST-AP2 beads, flow cytometry; AP2 beta2 appendage carries R879A mutation; inhibition, % at 10 µM; 340,000 compounds, 0.31% hits;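 active = inhibition above a set limit, near 3 SD of compounds lacking own fluorescence, cut at about 54% in these data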;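 note: plate controls were DMSO wells for no effect and 5 µM unlabelled arrestin peptide for full effect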
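test system = AP2 appendage R879A on GSH beads | buffer or medium = PBS plus Tween 20 (0.05%) and BSA (0.1%) | incubation = 12 min plus 1 h, RT | detection = bead flow cytometry, FITC channel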
MEKK3 PB1 HTS: MEKK3-MEK5 PB1 interaction, increase or decrease. Q99759. bead-based flow cytometry, Alexa488-MEK5 binding to MEKK3; actives lie on both sides; 0 = blocked by unlabeled MEK5, 100 = vehicle. binding response (% of control), % at 10 µM. 290,000 compounds, 1.4% hits. AID 1529;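 active = binding response more than 3 SD above or below the average of its plate-row segment, actives on both sides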;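 note: Alexa488 bead fluorescence after subtracting the streptavidin-only scavenger bead signal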
Target sequence (Q99759 whole entry, looked up): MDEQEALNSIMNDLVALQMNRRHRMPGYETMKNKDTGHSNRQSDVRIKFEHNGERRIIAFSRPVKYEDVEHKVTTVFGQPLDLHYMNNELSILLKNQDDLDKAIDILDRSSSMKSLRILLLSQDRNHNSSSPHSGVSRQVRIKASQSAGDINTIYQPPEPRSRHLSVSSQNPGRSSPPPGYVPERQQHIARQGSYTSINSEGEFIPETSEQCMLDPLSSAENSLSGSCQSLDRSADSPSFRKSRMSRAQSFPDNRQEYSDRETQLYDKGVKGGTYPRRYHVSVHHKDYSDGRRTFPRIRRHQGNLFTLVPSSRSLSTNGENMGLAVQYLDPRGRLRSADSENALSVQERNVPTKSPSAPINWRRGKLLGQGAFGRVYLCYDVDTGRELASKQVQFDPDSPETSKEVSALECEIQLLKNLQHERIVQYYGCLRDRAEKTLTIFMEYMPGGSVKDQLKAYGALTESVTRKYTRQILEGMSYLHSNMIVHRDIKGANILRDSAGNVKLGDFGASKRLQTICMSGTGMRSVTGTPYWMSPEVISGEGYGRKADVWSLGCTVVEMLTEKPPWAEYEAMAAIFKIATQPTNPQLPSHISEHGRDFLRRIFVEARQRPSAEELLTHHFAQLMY
MEKK2 mut-MEK5: signal of MEK5 binding to mutant human MEKK2 PB1 domain. percent response, % at 10 µM. 290,000 compounds, 0.35% hits. AID 1530. bead flow cytometry, Alexa488-MEK5 binding to MEKK2 mutant; in the data active = percent response above about 24%, passing the limit was not always enough
MEKK2 WT-MEK5: raises or lowers MEK5 binding to wildtype human MEKK2 PB1 domain | bead flow cytometry, Alexa488-MEK5 binding to MEKK2 WT; actives lie on both sides | AID 1531 | 290,000 compounds, 1.1% hits | binding response (% of control), % at 10 µM; in the data active = binding response below about 67% or above about 130%
MEKK2wt confirm: raises or lowers MEK5 binding to wildtype human MEKK2, retest. shares compounds with MEKK3 PB1 HTS. bead flow cytometry, Alexa488-MEK5 binding to MEKK2 WT; actives lie on both sides. binding response (% of control), % at 10 µM. 5,900 compounds, 2.4% hits. AID 1892; in the data active = binding response below about 16% or above about 210%; inactive = in between
MEKK2mut-MEK5: signal of MEK5 binding to mutant human MEKK2, retest | percent response, % at 10 µM | shares compounds with MEKK3 PB1 HTS | 5,900 compounds, 2% hits | AID 1893 | bead flow cytometry, Alexa488-MEK5 binding to MEKK2 mutant; in the data active = percent response mostly above about 71%, no sharp cut-off; inactive = mostly below about 38%;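 note: higher means compound restores mutant binding toward wildtype level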
MEKK3 confirm: MEKK3-MEK5 PB1 inhibition, single concentration confirmation | shares compounds with MEKK3 PB1 HTS | bead flow cytometry, Alexa488-MEK5 binding to MEKK3; active compounds read low | binding response (% of control), % at 10 µM | 5,900 compounds, 1.8% hits | AID 1894;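 active = binding response below 72% of control, or above a set upper limit, though filed actives all read lower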;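 note: 100% = DMSO only wells and 0% = binding blocked by excess unlabeled MEK5; lower values mean stronger disruption of MEK5 binding to MEKK3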
* hit, by the source's call; . = no result given; [ ] = another dose, or the depositor's remark. Hits are enriched below; roughly 2.3% of the tested compounds scored in any of these assays.

SMILES	Arrestin-AP2 inh	MEKK3 PB1 HTS	MEKK2 mut-MEK5	MEKK2 WT-MEK5	MEKK2wt confirm	MEKK2mut-MEK5	MEKK3 confirm
COc1ccccc1NC(=O)N(Cc1ccco1)Cc1cc2cccc(C)c2[nH]c1=O	1	104	6	105	.	.	.
C=CCNC(=S)N/N=C(\C)c1cccc(NC(C)=O)c1	3	99	-2	99	.	.	.
CCC(=O)Nc1nc(NCc2ccccc2OC)n(-c2ccccc2)n1	6	104	4	104	.	.	.
C=CCN1C(=O)/C(=C\C=C2\N(C)c3ccccc3C2(C)C)SC1=S	46	75*[inhibitor]	7	.	46	-29	75
CCOC(=O)C1CCN(C(=O)C2CCN(c3nnc(-n4cccc4)s3)CC2)CC1	13	100	-1	102	.	.	.
CCn1cc(C(=O)NCC(OC)OC)c(=O)c2cc(S(=O)(=O)N3CCC(C)CC3)ccc21	9	100	-3	98	.	.	.
Cc1ccc(NC(=O)CCCCCNS(=O)(=O)c2ccc(C)cc2)cc1	7	102	0	104	.	.	.
CCN(C[C@H]1N[C@@](CC)(C(=O)OC)[C@H]2C(=O)N(C)C(=O)[C@@H]12)S(=O)(=O)c1ccc(F)cc1	25	.	.	.	.	.	.
COc1ccc(NC(=O)c2cc([N+](=O)[O-])ccc2N2CCCC2)cc1S(N)(=O)=O	-9	.	.	.	.	.	.
O=C(COC(=O)CSc1nnc(-c2ccc(Cl)cc2)o1)NCc1ccc2c(c1)OCO2	2	81*[inhibitor]	-12	85	102	-2	102
Cc1cc(NC(=O)Nc2cc(Cl)sc2Cl)no1	18	101	-3	102	.	.	.
COc1ccc(C[C@H]2CN3C(=NC[C@H]3Cc3ccccc3)N2CCNC(=O)CCC2CCCCC2)cc1	21	104	36	164*	160	33	108
O=C(Nc1cccc(S(=O)(=O)N2CCCCCC2)c1)c1ccc2c(c1)OCO2	13	140*	-1	105	101	-3	106
COc1ccccc1NC(=O)c1ccc(NC(=O)COC(=O)CC(NC(=O)c2ccccc2Cl)c2ccccc2)cc1 (stereo not given)	-3	130*	0	103	93	-8	108
Cc1c(/C=C2\SC(=O)N(CC(=O)Nc3ccc4c(c3)OCO4)C2=O)c2ccccc2n1C	1	2.0*[inhibitor]	-21	-2.0*[inhibitor]	97	-2	99
Cc1ccc(NC(=O)c2oc3ccc(Br)cc3c2C)cc1S(=O)(=O)N1CCOCC1	18	.	.	.	.	.	.
O=C(NNc1cc(Br)c(O)c(Br)c1)c1ccccc1	12	101	-1	94	.	.	.
Oc1ccccc1CNc1cnc2ccccc2c1	-2	101	-1	-5.0*[inhibitor]	101	6	103
CCN(CC(=O)NC(C)(C)C)C(=O)CCl	-11	136*	0	104	99	-2	99
COc1ccc([N+](=O)[O-])cc1NC1CCCCC1	-9	128*	7	123	99	-7	99
O=C(COC(=O)c1cc([N+](=O)[O-])ccc1NCCO)c1ccc(Cl)cc1	0	106	11	118	.	.	.
CC(C)C(=O)OCc1cn(-c2ccc(Cl)c(Cl)c2)nn1	-3	111	-1	102	.	.	.
Nc1[nH]n(-c2ccccc2)c(=O)c1N=Nc1ccc2c(c1)OCCO2	14	75*[inhibitor]	-9	80	98	-2	103
Cc1cnc(C(=O)Nc2cccc3ncccc23)cn1	11	102	0	102	.	.	.
COc1ccc(C(=O)NC(=S)Nc2ccc(CN3CCOCC3)cc2)cc1OC	49	97	-1	98	.	.	.
SMILES	Arrestin-AP2 inh	MEKK3 PB1 HTS	MEKK2 mut-MEK5	MEKK2 WT-MEK5	MEKK2wt confirm	MEKK2mut-MEK5	MEKK3 confirm
N=c1n(Cc2ccccc2)c2ccccc2n1Cc1ccccc1	2	95	-2	106	.	.	.
CCOC(=O)C(C)Sc1nc(=O)n2cc(C)ccc2n1 (stereo not given)	-10	45*[inhibitor]	-15	54	117	7	103
Cc1ccc(Nc2nc(N)c3ccccc3n2)cc1C	-4	107	17	138*	138	22	107
Nc1cc(N2CCOCC2)c(Cl)cc1[N+](=O)[O-]	19	73*[inhibitor]	-2	95	97	-2	103
CC(C)C(OC(=O)C1=Cc2ccccc2OC1)C(=O)NC1CCCC1 (stereo not given)	-4	131*	3	109	83	-8	96
CCOC(=O)/C(C#N)=C/c1ccc(OCC(=O)Nc2ccc(OC)cc2)c(OC)c1	0	124*	4	119	100	0	99
COc1ccc(-c2cc(C(=O)OCC(=O)c3ccc(C)c([N+](=O)[O-])c3)c3ccccc3n2)cc1	-6	130*	0	103	94	-3	97
COc1cccc(C2=NO[C@@H]3C(=O)N(Cc4ccccc4)C(=O)[C@H]23)c1OC	14	128*	7	116	96	-4	98
Oc1ccc(Cl)cc1CNc1cnc2ccccc2c1	17	100	4	108	.	.	.
Cc1cc(C(=O)Nc2cccc3ncccc23)no1	21	127*	6	121	97	-4	97
CCc1cccc(NC(=S)N(CCOC)C2CCN(C(C)=O)CC2)c1	2	123*	34*	118	110	11	110
Cc1c([N+](=O)[O-])cnc(Sc2ccccc2)c1[N+](=O)[O-]	-5	.	.	.	.	.	.
O=C(c1cc(-c2ccccn2)nc2ccc(Cl)cc12)N1CCN(CCc2ccccc2)CC1	13	-1.0*[inhibitor]	-23	-4.0*[inhibitor]	97	-2	97
Cn1ccc(C(=O)Oc2ccc(C(=O)Nc3ccc(F)cc3F)cc2)n1	-7	71	-17	72	.	.	.
CCOC(=O)N1CCC(N(CCN(C)C)C(=S)Nc2ccccc2C)CC1	6	130*	1	108	108	12	106
COc1ccc(OC)c2sc(N(CCCN(C)C)C(=O)CCS(=O)(=O)c3ccccc3)nc12	13	.	.	.	.	.	.
Cc1cc(C)c2nc(N(CCN(C)C)C(=O)c3ccc4ccccc4c3)sc2c1	-7	101	18	132	.	.	.
COCCn1c(C)cc(C(=O)COC(=O)CNC(=O)c2ccccc2)c1C	3	88	-4	88	.	.	.
CCOC(=O)c1sc(NC(=O)Nc2ccc(Cl)cc2)cc1C	2	115	10	138*	-2.0*[inhibitor]	15	95
COc1cc2[nH]c(=O)n(CCCC(=O)N3CC=C(c4ccccc4)CC3)c(=O)c2cc1OC	41	127*	10	120	105	4	104
COc1ccc(CCNC(=O)CCN2C(=O)COc3ccccc32)cc1OC	3	81*[inhibitor]	-10	90	100	-3	98

Compound activity (PubChem BioAssay)
